Series [1] deals with Mus musculus. In words: Anti-atherosclerotic activity in apoE knockout mouse fed with western-type diet assessed as reduction in lesions in proximal aorta at 40 mg/kg/day, ig for 7 weeks by hematoxylin and eosin staining-based assay relative to control. The series is classed as functional. Details: scale not given: the % may be the effect or the level left. Summed up:
(§1)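 ApoE KO mice fed Western-type diet, then given 12.5 or 40 mg/kg/day by gavage in 30% PEG-400/10% DMSO/0.9% NaCl for 7 weeks. Aortic root: H&E-stained 4 µm sections, mean lesion area from 6 sections per animal. Whole aorta: en face Oil Red O staining, percentage of area stained. Compared with vehicle, n = 10.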

The subject of series [2] is Mus musculus. Kind of series: Anti-atherosclerotic activity in apoE knockout mouse fed with western-type diet assessed as reduction in CD11b+/CD11c+ dendritic cells at 12.5 mg/kg/day, ig for 7 weeks by flow cytometric analysis. The series is classed as functional, organism-based. Summed up: (§2)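 ApoE KO mice started at 8 weeks old on Western-type diet for 6 weeks. Then dosed by gavage daily with vehicle, 12.5 or 40 mg/kg for 7 weeks with the diet continued, 10 mice per group. Blood single-cell suspensions stained with antibodies in PBS and analysed by flow cytometry. Mean ± SD, n = 5.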

In series [3] the test system is Mus musculus. In words: Anti-atherosclerotic activity in apoE knockout mouse fed with western-type diet assessed as reduction in CD11b+/CD11c+ dendritic cells at 40 mg/kg/day, ig for 7 weeks by flow cytometric analysis relative to control. The series is classed as functional. On the set-up: scale not given: the % may be the effect or the level left. Summed up:
as §2

Series [4] can be described thus: MRT (0 to infinity) in C57BL/6J mouse at 25 mg/kg/day, ig by HPLC-MS/MS analysis. The series is classed as ADME, organism-based. The note with it: in vivo, po. Summed up:
(§3)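 Male C57BL/6J mice (6–8 weeks, ~20 g), fasted 12 h, given a single intragastric dose of 25, 50 or 100 mg/kg in 10% DMSO/30% PEG/0.9% NaCl. Retro-orbital blood at 5 min to 8 h; plasma protein-precipitated with methanol plus internal standard, assayed by LC-MS/MS; noncompartmental analysis. Mean ± SD, n = 6.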

The test system of series [5] is Mus musculus. Kind of series: Anti-atherosclerotic activity in apoE knockout mouse fed with western-type diet assessed as reduction in lesions in whole aorta at 40 mg/kg/day, ig for 7 weeks by oil-red O staining-based assay relative to control. The series is classed as functional. Details: scale not given: the % may be the effect or the level left. The procedure, abridged:
as §1

Series [6] concerns the target T1, Phosphatidylcholine:ceramide cholinephosphotransferase 2 (Mus musculus) (UniProt Q9D4B1).
T1 sequence (whole entry): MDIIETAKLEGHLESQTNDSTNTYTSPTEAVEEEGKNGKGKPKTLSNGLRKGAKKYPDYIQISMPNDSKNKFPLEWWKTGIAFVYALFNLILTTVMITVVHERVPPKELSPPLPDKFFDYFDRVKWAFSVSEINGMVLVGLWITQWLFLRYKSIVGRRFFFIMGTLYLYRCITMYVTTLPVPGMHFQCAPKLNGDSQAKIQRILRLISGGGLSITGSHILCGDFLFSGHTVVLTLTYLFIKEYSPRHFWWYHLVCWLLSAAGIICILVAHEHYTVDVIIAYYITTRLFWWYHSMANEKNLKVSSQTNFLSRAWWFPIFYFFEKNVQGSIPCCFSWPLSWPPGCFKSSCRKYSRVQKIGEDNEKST
In words: Inhibition of SMS2 in C57BL/6J mouse bone marrow derived macrophages assessed as increase in [3H]-cholesterol efflux after 17 hrs by liquid scintillation analysis. Summed up: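 Bone marrow macrophages treated with inhibitor at various concentrations for 17 h, labeled with [³H]-cholesterol on acetylated LDL, equilibrated 1 h in DMEM/0.2% BSA, then given 50 µg/ml HDL; medium taken at 8 h. Efflux = medium radioactivity as percent of medium plus cell-lysate total, by scintillation counting.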

Series [7] can be described thus: AUC (0 to 8 hrs) in C57BL/6J mouse at 50 mg/kg/day, ig by HPLC-MS/MS analysis. The series is classed as ADME, organism-based. On the set-up: time < 8 hr, dose 50 mg/kg/day, route intragastric. The note with it: in vivo, po. Summed up:
(§4)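 Male C57BL/6J mice, six to eight weeks old, about 20 g, fasted 12 h with free water. Given a single intragastric dose of 25, 50 or 100 mg/kg in 10% DMSO/30% PEG-100/0.9% NaCl. Blood taken retro-orbitally at 5 min to 8 h. Plasma protein-precipitated with methanol plus internal standard, then HPLC-MS/MS on a C18 column. Noncompartmental analysis, n = 6.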

The test system of series [8] is Mus musculus. In words: Anti-atherosclerotic activity in apoE knockout mouse fed with western-type diet assessed as reduction in lesions in whole aorta at 12.5 to 40 mg/kg/day, ig for 7 weeks by oil-red O staining-based assay relative to control. The series is classed as functional, organism-based. Summed up:
as §1

A short description of series [9]: AUC (0 to infinity) in C57BL/6J mouse at 100 mg/kg/day, ig by HPLC-MS/MS analysis. The series is classed as ADME, organism-based. On the set-up: dose 100 mg/kg/day, route intragastric, time infinity. Conditions: in vivo, po. The procedure, abridged: as §4
The subject of series [10] is Mus musculus. In words: Anti-atherosclerotic activity in ig dosed apoE knockout mouse fed with western-type diet assessed as reduction in plasma sphingomyelin level. The series is classed as functional, organism-based. Summed up:
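ApoE KO mice on Western-type diet, dosed by gavage at 12.5 or 40 mg/kg/day for 7 weeks, n = 10. Blood collected at 20 weeks of age. Plasma SM measured by a previously reported method. ALT and AST read on an automated biochemical analyzer.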

For series [11], the system named is Mus musculus. In words: Anti-atherosclerotic activity in apoE knockout mouse fed with western-type diet assessed as reduction in CD11b+/Ly6C++/Ly6G+ dendritic cells at 40 mg/kg/day, ig for 7 weeks by flow cytometric analysis relative to control. The series is classed as functional. On the set-up: scale not given: the % may be the effect or the level left. Summed up:
as §2

For series [12], the system named is Mus musculus. In words: Anti-atherosclerotic activity in apoE knockout mouse fed with western-type diet assessed as reduction in CD11b+/Ly6C++/Ly6G+ dendritic cells at 12.5 mg/kg/day, ig for 7 weeks by flow cytometric analysis relative to control. The series is classed as functional. Details: scale not given: the % may be the effect or the level left. Summed up:
as §2

Series [13] in a line: Apparent oral clearance in C57BL/6J mouse at 25 mg/kg/day, ig by HPLC-MS/MS analysis. The series is classed as ADME, organism-based. The note with it: in vivo. The procedure, abridged:
as §4

Series [14] concerns Mus musculus. In words: Anti-atherosclerotic activity in apoE knockout mouse fed with western-type diet assessed as reduction in lesions in proximal aorta at 12.5 mg/kg/day, ig for 7 weeks by hematoxylin and eosin staining-based assay relative to control. The series is classed as functional. Details: scale not given: the % may be the effect or the level left. Summed up: as §1

The subject of another series is BMDM. In words: Inhibition of LPS-induced MCP1 production in C57BL/6J mouse bone marrow derived macrophages at 6.25 to 50 uM preincubated for 17 hrs followed by LPS-stimulation and measured after 6 hrs by ELISA. The series is classed as functional, cell-based. Summed up:
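Mouse bone marrow-derived macrophages exposed to a range of inhibitor concentrations for 17 h, then LPS 50 ng/ml for 6 h; IL-6 and MCP-1 in culture medium quantified by ELISA. Mean ± SD, n = 7.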

Series [15] is described as follows: Apparent oral clearance in C57BL/6J mouse at 100 mg/kg/day, ig by HPLC-MS/MS analysis. Conditions: in vivo. The series is classed as ADME, organism-based. The procedure, abridged: as §4
Series [16] concerns Mus musculus. In words: Anti-atherosclerotic activity in apoE knockout mouse fed with western-type diet assessed as reduction in liver SMS activity at 12.5 mg/kg/day, ig for 7 weeks relative to control. The series is classed as functional. On the set-up: scale not given: the % may be the effect or the level left. Summed up: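 ApoE KO mice on Western-type diet, dosed by gavage at 12.5 or 40 mg/kg/day for 7 weeks, n = 10. Liver homogenized at 200 mg/ml in 50 mM Tris-HCl pH 7.4, 1 mM EDTA, 250 mM sucrose. C6-NBD-ceramide and DMPC added, incubated at 37 °C, quenched with ethanol. Product read by TLC or HPLC, relative to vehicle.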

Series [17] can be described thus: MRT (0 to 8 hrs) in C57BL/6J mouse at 25 mg/kg/day, ig by HPLC-MS/MS analysis. The series is classed as ADME, organism-based. Conditions: in vivo, po. The procedure, abridged:
as §3

Calls of active or inactive are those of the source. The rule behind the calls is not given here.

On to `CCc1ccccc1COc1ccccc1C(=O)Nc1cccnc1`, for which the Activity was 50% with Mus musculus [1]; 57% with Mus musculus [3]; 41% in the series on Mus musculus [5]; “Dose-dependent effect” in the series with Mus musculus [8]; “Dose-dependent effect” in the series on Mus musculus [10]; 43% with Mus musculus [11]. For the same molecule, the values for the Activity in the series on Mus musculus [12], in the series on Mus musculus [14] and in the series on Mus musculus [16] were 16%, 38% and 35%, respectively. Further, in the series on Mus musculus [2], the result was inactive. Besides, the mean residence time (MRT inf) in series [4] turned out to be 3.64 h. Also, the inhibition entry in series [6] was “Dose-dependent effect”. The AUC at 8 h in series [7] came out at 6260 ng·h/mL. The molecule further yielded an area under the curve AUC(0-inf) in series [9] of 14500 ng·h/mL. Also, the apparent clearance CL/F is 188 mL/min in series [13] and 143 mL/min in series [15]. Besides, the inhibition entry in the series on BMDM was “Active”. The molecule further displayed a mean residence time (MRT) in series [17] of 1.9 h.
